Laboratory results reported in ChEMBL document CHEMBL4814013, “Scaffold repurposing of fendiline: Identification of potent KRAS plasma membrane localization inhibitors” (Eur J Med Chem, 2021).
Activity calls are given as the source filed them. The calls are words filed in the database; no cut-off is given here.

Legend:
BXPC-3 [1] = assay: Antiproliferative activity against human BXPC-3 cells expressing wild type KRAS assessed as reduction in cell growth incubated for 72 hrs by CyQuant proliferation assay; format: functional, cell-based; conditions: BXPC-3, 72 h
How it was run: (§1)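 Cells seeded in 96-well plates; after 24 h fresh growth medium with 0.1% DMSO vehicle or drug added (highest dose 30 µM for cancer lines), grown 72 h at 37 °C, 5% CO2. Live cell number measured by CyQUANT fluorescence. IC50 from three independent experiments. MEFs were isogenic lines carrying oncogenic BRAF or KRAS.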

ESS-1 = assay: Antiproliferative activity against human ESS-1 cells expressing wild type KRAS assessed as reduction in cell growth upto 30 uM incubated for 72 hrs by CyQuant proliferation assay; format: functional, cell-based; conditions: dose microM <=30, time 72.0 hrs; how it was run: as §1
MIA PaCa-2 [2] = assay: Antitumor activity against human MIA PaCa-2 cells harboring KRAS mutant xenografted in nu/nu mouse assessed as reduction in tumor growth at 1 to 5 mg/kg, ip administered once daily for 5 days with 2 days break by caliper analysis; format: functional, organism-based; conditions: dose 1-5 mg/kg, time 5.0 day
How it was run: (§2)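 Female nu/nu mice given 2 × 10⁶ early-passage MiaPaCa-2 cells subcutaneously in the right flank, randomized 10 per group. Dosing began when tumors reached 100 mm³: 1, 2.5 or 5 mg/kg i.p. daily for 5 days with 2 days off, vehicle DMSO. Caliper readings every 3–4 days, V = 0.52 × length × width². Animals sacrificed when any tumor reached 1500 mm³.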

[3] = target: T1, Sphingomyelin phosphodiesterase (Homo sapiens) (UniProt P17405); assay: Inhibition of human GFP-tagged ASM expressed in dog MDCK cells using sphingomyelin as substrate at 5 uM incubated for 48 hrs by Amplex Red dye based fluorescence analysis; format: cell-based
T1 sequence (whole entry): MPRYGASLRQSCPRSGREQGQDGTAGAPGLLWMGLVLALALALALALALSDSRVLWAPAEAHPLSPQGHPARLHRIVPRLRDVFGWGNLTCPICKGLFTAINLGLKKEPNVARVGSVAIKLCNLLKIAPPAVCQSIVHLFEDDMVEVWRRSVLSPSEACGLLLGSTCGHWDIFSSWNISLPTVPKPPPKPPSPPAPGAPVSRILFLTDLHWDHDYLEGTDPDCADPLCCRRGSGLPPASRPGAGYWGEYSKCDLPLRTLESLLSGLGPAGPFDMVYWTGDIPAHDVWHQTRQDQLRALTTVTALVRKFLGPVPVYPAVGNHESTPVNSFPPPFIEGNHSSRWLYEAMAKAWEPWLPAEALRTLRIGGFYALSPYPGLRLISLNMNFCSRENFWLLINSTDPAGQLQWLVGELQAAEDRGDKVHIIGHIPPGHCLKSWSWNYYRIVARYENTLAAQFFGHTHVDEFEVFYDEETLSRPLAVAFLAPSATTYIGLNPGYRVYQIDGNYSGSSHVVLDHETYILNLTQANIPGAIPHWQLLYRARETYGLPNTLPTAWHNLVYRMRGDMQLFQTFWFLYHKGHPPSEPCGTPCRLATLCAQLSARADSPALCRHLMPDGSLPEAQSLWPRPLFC
How it was run: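 MDCK cells stably expressing human SMPD1-GFP treated 48 h at 5 µM. Whole-cell lysate, made without DTT, mixed with 50 mM sodium acetate pH 5.0 plus sphingomyelin and held 1 h at 37 °C. pH then raised to 7.4 with Amplex Red mix (100 µM Amplex Red, 2 U/mL HRP, 0.2 U/mL choline oxidase, 8 U/mL alkaline phosphatase, 100 mM Tris pH 8.0), 60 min at 37 °C. Fluorescence read at Ex 540/Em 590 nm. Controls: 0.1 U/mL SMase (positive), buffer alone (negative).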

Caenorhabditis elegans = assay: In vivo inhibition of KRAS signaling in Caenorhabditis elegans lin-1 L1 harboring let60 […] mutant assessed as reduction in multi-vulva phenotype measured after 4 to 5 days culturing in buffer containing Escherichia coli OP50 by DIC/Nomarski microscopic analysis; format: functional, organism-based; conditions: dose 0.1-30 µM, time 4-5 day
How it was run: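 let-60 (n1046) or lin-1 L1 larvae cultured in M9 buffer with E. coli OP50 plus DMSO vehicle or compound at 0.1, 0.3, 1, 3, 10 or 30 µM. After 4–5 days, adults were scored for multi-vulva by DIC/Nomarski microscopy.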

Caco-2 = assay: Antiproliferative activity against human Caco-2 cells expressing wild type KRAS assessed as reduction in cell growth incubated for 72 hrs by CyQuant proliferation assay; format: functional, cell-based; conditions: Caco-2, 72 h; how it was run: as §1
NCI-H1299 = assay: Antiproliferative activity against human NCI-H1299 cells expressing wild type KRAS assessed as reduction in cell growth incubated for 72 hrs by CyQuant proliferation assay; format: functional, cell-based; conditions: NCI-H1299, 72 h; how it was run: as §1
HEC-1B cell line = assay: Antiproliferative activity against human HEC-1B cells expressing mutant KRAS assessed as reduction in cell growth incubated for 72 hrs by CyQuant proliferation assay; format: functional, cell-based; how it was run: as §1
NCI-H522 = assay: Antiproliferative activity against human NCI-H522 cells expressing wild type KRAS assessed as reduction in cell growth incubated for 72 hrs by CyQuant proliferation assay; format: functional, cell-based; conditions: NCI-H522, 72 h; how it was run: as §1
HEC-1-A = assay: Antiproliferative activity against human HEC-1-A cells expressing mutant KRAS assessed as reduction in cell growth incubated for 72 hrs by CyQuant proliferation assay; format: functional, cell-based; how it was run: as §1
BXPC-3 [4] = assay: Antitumor activity against human BXPC-3 cells harboring wild type KRAS xenografted in nu/nu mouse assessed as reduction in tumor growth at 1 mg/kg, ip administered once daily for 5 days with 2 days break by caliper analysis; format: functional, organism-based; conditions: time 5.0 day
How it was run: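 BxPC3 xenografts in nu/nu mice dosed i.p. with compound or DMSO vehicle on a schedule of daily for 5 days and 2 days off. Tumor size measured by external caliper every 3–4 days.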

MIA PaCa-2 [5] = assay: Antiproliferative activity against human MIA PaCa-2 cells expressing KRAS mutant assessed as reduction in cell growth incubated for 72 hrs by CyQuant proliferation assay; format: functional, cell-based; conditions: MIA PaCa-2, 72 h; how it was run: as §1
MIA PaCa-2 [6] = assay: Antitumor activity against human MIA PaCa-2 cells harboring KRAS mutant xenografted in nu/nu mouse assessed as reduction in tumor growth at 2.5 to 5 mg/kg, ip administered once daily for 5 days with 2 days break by caliper analysis; format: functional, organism-based; conditions: dose 2.5-5 mg/kg, time 5.0 day; how it was run: as §2

Compound	IC50 (BXPC-3 [1]) [µM]	Activity (ESS-1)	Activity (MIA PaCa-2 [2])	inhibition [3]	inhibition (Caenorhabditis elegans)	IC50 (Caco-2) [µM]	IC50 (NCI-H1299) [µM]	IC50 (HEC-1B cell line) [µM]	IC50 (NCI-H522) [µM]	IC50 (HEC-1-A) [µM]	Activity (BXPC-3 [4])	IC50 (MIA PaCa-2 [5]) [µM]	Activity (MIA PaCa-2 [6])
COc1ccc([C@@H](C)N(CC=C(c2ccccc2)c2ccccc2)CCN2CCCC2)cc1	5.5	inactive	Active	Active	Dose-Dependent Effect	4.2	8	3	27.3	2.3	inactive	3.1	
COc1ccc([C@@H](C)N(CC=C(c2ccccc2)c2ccccc2)CCCN2CCN(C)CC2)cc1	5.3	inactive		Active	Dose-Dependent Effect				23.5				Active
